Data: ChEMBL document CHEMBL1154117, “Synthesis and evaluation of a novel series of quinoline derivatives with immunosuppressive activity” (Bioorg Med Chem, 2009)

How the values were obtained:
[1] = Immunosuppressive activity in BALB/c mouse splenocytes assessed as inhibition of concanavalin A-induced cell proliferation at 100 uM after 48 hrs by MTT assay; format: functional; conditions: Splenocyte
Summary of the method: (§1)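 Spleen cells (5 × 10⁵) from male BALB/c mice aged 6–8 weeks, erythrocytes lysed, stimulated with ConA 5 μg/mL in RPMI-1640/10% FBS. Compounds diluted from DMSO stock. ConA-stimulated cells used as control. Proliferation read by MTT added 4 h before end of culture, SDS/DMF lysis for 6 h, absorbance at 570 nm.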

[2] = system: Splenocyte; experiment: Immunosuppressive activity against concanavalin A-induced BALB/c mouse splenocytes assessed as inhibition of [3H]thymidine incorporation at 30 uM by liquid scintillation counting; format: functional
[3] = system: T-cell; experiment: Immunosuppressive activity against concanavalin A-induced BALB/c mouse splenocytes assessed as T-cells activation at 10 uM after 24 hrs by FACS assay; format: functional
Summary of the method: (§2)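 Male BALB/c splenocytes (6–8 weeks), 5 × 10⁵, stimulated with ConA 5 μg/mL, with or without compound. After 24 h, cells washed twice in cold PBS and stained with CD25-FITC and CD4-APC for 30 min at 4 °C. Washed again and analysed by flow cytometry as the CD4+CD25+/CD4+ percentage.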

[4] = system: Splenocyte; experiment: Immunosuppressive activity against concanavalin A-induced BALB/c mouse splenocytes assessed as inhibition of [3H]thymidine incorporation at 10 uM by liquid scintillation counting; format: functional
[5] = Cytotoxicity against BALB/c mouse splenocytes at 100 uM after 48 hrs by MTT assay; format: cell-based, Splenocyte; conditions: read-out: INH
Summary of the method: (§3)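 BALB/c spleen single-cell suspension, erythrocytes depleted with Tris-buffered NH4Cl (0.155 M NH4Cl, 16.5 mM Tris, pH 7.2). Cells cultured in RPMI-1640 with 10% FBS and compound diluted from DMSO stock (0.1% DMSO in control). Medium-alone cells served as control. MTT (5 mg/mL) added 4 h before end of culture, then SDS/DMF lysis buffer (pH 7.2) for 6 h. Absorbance read at 570 nm and growth inhibition % calculated.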

[6] = system: T-cell; experiment: Immunosuppressive activity against concanavalin A-induced BALB/c mouse splenocytes assessed as T-cells activation at 1 uM after 24 hrs by FACS assay; format: functional; summary of the method: as §2
[7] = system: Splenocyte; experiment: Immunosuppressive activity against concanavalin A-induced BALB/c mouse splenocytes assessed as inhibition of [3H]thymidine incorporation at 1 uM by liquid scintillation counting; format: functional
[8] = Immunosuppressive activity in BALB/c mouse splenocytes assessed as inhibition of concanavalin A-induced cell proliferation at 30 uM after 48 hrs by MTT assay; format: functional; conditions: Splenocyte; summary of the method: as §1
[9] = Cytotoxicity against BALB/c mouse splenocytes at 10 uM after 48 hrs by MTT assay; format: cell-based, Splenocyte; conditions: read-out: INH; summary of the method: as §3
[10] = Immunosuppressive activity in BALB/c mouse splenocytes assessed as inhibition of concanavalin A-induced cell proliferation at 10 uM after 48 hrs by MTT assay; format: functional; conditions: Splenocyte; summary of the method: as §1
[11] = Cytotoxicity against BALB/c mouse splenocytes at 30 uM after 48 hrs by MTT assay; format: cell-based, Splenocyte; conditions: read-out: INH; summary of the method: as §3
[12] = system: T-cell; experiment: Immunosuppressive activity against concanavalin A-induced BALB/c mouse splenocytes assessed as T-cells activation at 30 uM after 24 hrs by FACS assay; format: functional; summary of the method: as §2
[13] = system: T-cell; experiment: Immunosuppressive activity against concanavalin A-induced BALB/c mouse splenocytes assessed as T-cells activation at 3 uM after 24 hrs by FACS assay; format: functional; summary of the method: as §2
[14] = Immunosuppressive activity in BALB/c mouse splenocytes assessed as inhibition of concanavalin A-induced cell proliferation at 1 uM after 48 hrs by MTT assay; format: functional; conditions: Splenocyte; summary of the method: as §1

Row | SMILES | inhibition at 100 µM [1] | inhibition at 30 µM [2] | Activity [3] | inhibition at 10 µM [4] | cytotoxicity at 48 h, 100 µM [5] | Activity [6] | inhibition at 1 µM [7] | inhibition at 30 µM [8] | cytotoxicity at 48 h, 10 µM [9] | inhibition at 10 µM [10] | cytotoxicity at 48 h, 30 µM [11] | Activity [12] | Activity [13] | inhibition at 1 µM [14]
1 | COc1cc(OC)c2c(OC(=O)c3ccccc3Br)ccnc2c1 | 93.3% | 85.4% | 93.63% | 42% | 29.2% | 94.92% | 4.8% | 85.7% | 9.8% | 51.2% | 22.5% | 86.21% | 93.23% | 
2 | C/C=C/C[C@@H](C)[C@@H](O)[C@H]1C(=O)N[C@@H](CC)C(=O)N(C)CC(=O)N(C)[C@@H](CC(C)C)C(=O)N[C@@H](C(C)C)C(=O)N(C)[C@@H](CC(C)C)C(=O)N[C@@H](C)C(=O)N[C@H](C)C(=O)N(C)[C@@H](CC(C)C)C(=O)N(C)[C@@H](CC(C)C)C(=O)N(C)[C@@H](C(C)C)C(=O)N1C [CYCLOSPORINE] |  |  |  |  |  | 35.14% |  |  |  |  |  |  |  | 86.4%
3 | COc1cc(OC)c2c(OC(=O)c3ccccc3I)ccnc2c1 | 93% | 87.1% | 90.04% | 47.5% | 54.7% | 93.1% | 8.2% | 90.6% | 14.3% | 63% | 26.5% | 83.23% | 91.87% | 
4 | COc1cc(OC)c2c(OC(=O)c3ccccc3[N+](=O)[O-])ccnc2c1 | 90.5% | 64.6% | 92.75% | 21.1% | 33.4% | 94.79% | 10.2% | 75.2% | 10.7% | 38.6% | 32% | 86.19% | 94.01% | 
5 | COc1cc(OC)c2c(OS(=O)(=O)c3ccc(C)cc3)ccnc2c1 | 94.2% | 98.9% | 68.39% | 87.7% | 13.2% | 85.74% | 12.9% | 94.7% | 6.2% | 82.3% | 5.4% | 13.7% | 81.66% | 
6 | COc1cc(OC)c2c(OC(=O)c3c(Cl)cccc3Cl)ccnc2c1 | 94.3% | 99.2% | 59.64% | 97.8% | 83.4% | 92.96% | 34.7% | 94.6% | 10.9% | 94% | 52.7% | 19.41% | 88.8% | 
7 | COc1cc(OC)c2c(OC(=O)c3ccccc3Cl)ccnc2c1 | 89.8% | 52% | 93.1% | 37.9% | 39.8% | 95.63% | 4.3% | 73.7% | 2.9% | 46.1% | 6.6% | 90.86% | 92.8% | 
